# Bioassay records from PubChem.
# In the library only some 10% were active in any assay of this set; here they are far more common.
# WT yeast gro inh: growth inhibition of WT yeast, mitochondrial fusion screen | mitochondrial fusion phenotypic screen, WT strain | inhibition, % at 10 µM | hit rate 2.1% among 190,000 | AID 1362; in the data active means inhibition above about 58%; tested in S. cerevisiae
# PMI act satM6P: PMI (human) activation, high substrate. coupled PMI enzyme assay, resazurin fluorescence, 20 min; hits give high values; 1 = untreated enzyme, 0 = substrate-free blank. activation factor at 20 µM. hit rate 0.34% among 190,000. AID 1216. P34949;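 active means activation factor of 2 or more at 20 µM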
# Target sequence (P34949 whole entry, looked up): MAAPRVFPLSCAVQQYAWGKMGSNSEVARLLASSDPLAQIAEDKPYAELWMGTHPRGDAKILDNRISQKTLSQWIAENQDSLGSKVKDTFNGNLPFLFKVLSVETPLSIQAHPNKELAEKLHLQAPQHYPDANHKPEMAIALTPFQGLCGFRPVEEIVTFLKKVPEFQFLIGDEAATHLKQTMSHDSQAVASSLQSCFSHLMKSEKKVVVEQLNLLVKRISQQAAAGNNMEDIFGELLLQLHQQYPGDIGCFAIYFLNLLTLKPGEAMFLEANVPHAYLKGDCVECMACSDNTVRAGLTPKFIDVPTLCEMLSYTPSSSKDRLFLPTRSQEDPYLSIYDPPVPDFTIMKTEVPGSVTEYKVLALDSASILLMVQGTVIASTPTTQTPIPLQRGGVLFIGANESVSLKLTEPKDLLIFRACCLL
#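 Test system – human PMI in coupled enzyme assay · Timing – 20 min incubation at room temperature · Detection – Diaphorase-driven resazurin-to-resorufin fluorescence, excitation 544, emission 590 nm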
# Diaphorase act: counter-screen for diaphorase-based assays: diaphorase activators and chemical reducers; Diaphorase/resazurin coupled assay, resorufin fluorescence, 16 min; hits give high values; 1 = vehicle wells, 0 = NADH-free wells; activation factor at 20 µM; hit rate 0.005% among 190,000;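 active means diaphorase activity raised at least twofold by the compound at 20 µM; inactive means activation factor below 2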
#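 Test system: Clostridium kluyveri diaphorase, purified enzyme. Buffer or medium: 50 mM HEPES pH 7.4 buffer plus MgCl2 and Tween 20. Also added: 0.114 mM NADH and 0.1 mM resazurin, final amounts. Dosing: compound 20 µM once, DMSO 1%. Schedule: 16 min enzyme reaction, ambient temperature. Detection: fluorescence of resorufin, 544 nm excitation, 590 nm emission.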
# PMI act: activators of human phosphomannose isomerase; P34949; purified human PMI, coupled resazurin fluorescence, 20 min; hits give high values; 1 = vehicle control, 0 substrate-free wells; activation factor at 20 µM; hit rate 0.005% among 190,000; AID 1214;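 active means activation factor of 2 or more at 20 µM, relative to plate controls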
# L major viab: inhibitors of Leishmania major promastigote growth | Leishmania major promastigotes, resazurin fluorescence viability | hit rate 9% among 200,000 | inhibition, % at 10 µM | AID 1063; in the data active means inhibition above about 50%;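 further: promastigotes grown with compound for 44 hours at 28 °C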
# The depositor's hits bear a star; / = not tested or not shown.
SMILES,WT yeast gro inh,PMI act satM6P,Diaphorase act,PMI act,L major viab
Cc1cc(CN(C)Cc2ccc(OCC(O)CN(C)Cc3ccccc3)cc2)on1 (centres undefined),5,0.9,1.2,0.9,88*
COc1ccccc1NC(=O)Oc1ccc(NC(=O)c2ccco2)cc1,9,0.8,0.8,0.9,52*
Cc1ccc(N=C/C(C(=O)C(F)(F)F)=C(\O)c2ccco2)cc1Cl,6,1.1,0.9,1.1,-5
COc1ccc(N2CCN(C(=O)CSc3nnc4c5cc(C)ccc5n(C)c4n3)CC2)cc1,6,0.7,0.8,0.9,12
CCCC(=O)NC(c1ccccc1OC)c1ccc2cccnc2c1O (centres undefined),8,0.6,0.6,0.8,100*
COc1cc(NC(c2ccccc2)c2ccccc2)cc(OC)c1OC,40,0.4,0.2,0.4,96*
S=C(NCc1ccco1)N1CCN(C(c2ccccc2)c2ccccc2)CC1,64*,0.8,0.8,0.6,5
CCOC(=O)c1[nH]c(=O)[nH]c1CN(Cc1ccco1)Cc1[nH]c(=O)[nH]c1C(=O)OCC,6,1,1.1,1,1
COc1cccc(CNn2c(-c3cccc(C)c3)nc3ccccc3c2=O)c1O,6,1,0.8,1,54*
O=C(NNC(=O)C1CCCN(S(=O)(=O)c2cccc(F)c2)C1)C1CC1 (centres undefined),-8,1,1,0.9,8
COCCNC(=O)C(c1ccc(Cl)cc1)N(CCOC)C(=O)CCC(=O)Nc1nccs1 (centres undefined),-16,1,1.1,1.1,-1
COc1ccc(NC(=S)N2CCCC(c3nc4ccc(C)cc4[nH]3)C2)c(OC)c1 (centres undefined),4,1,1.1,1,100*
Cc1ccc(N2CCN(C(=O)N3CCOCC3)CC2)c(C)c1,-9,1.1,1,1.1,-9
COc1ccc(CNC(=O)COC(=O)C2CCC(C(C)(C)C)CC2)cc1 (centres undefined),15,0.9,0.9,1,0
Cc1ccc(CNC(=O)CNC(=O)c2c(C)nn(C)c2Cl)cc1,-23,1,1,1.1,-7
CCOC(=O)C1=C(C)N=c2s/c(=C/c3ccccc3)c(=O)n2C1c1ccc(OC)c(OC)c1 (centres undefined),-3,0.9,0.8,0.9,28
COc1ccc(C(=O)NC(=S)Nc2ccccc2N2CCOCC2)cc1[N+](=O)[O-],-2,0.9,0.7,0.8,-6
CCC(C)NCCOc1ccc(C(C)(C)c2ccccc2)cc1 (centres undefined),65,0.9,1.1,0.9,100*
COc1ccc(NC(=O)/C=C/c2c(Cl)nc3ccccn23)cc1,0,1,1,1,24
N#CCCN(Cc1cccnc1)S(=O)(=O)c1ccc(S(=O)(=O)N2CCCCCC2)cc1,9,1,0.9,1,-5
CC1CCN(c2nc(-c3cccnc3)nc3scc(-c4ccccc4)c23)CC1,60*,0.9,0.9,0.9,42
O=S(=O)(NCCSCc1ccc(Cl)cc1Cl)c1ccc2c(c1)OCCO2,73*,0.8,0.7,0.8,1
O=c1c(Cc2ccccc2)c(O)ccn1CCc1cnc[nH]1,-2,0.8,0.9,0.9,5
O=C(c1cccc(F)c1)N1CCC(N2CCCCCC2)CC1,21,1,1,1.1,87*
Cc1ccc(N2C(=O)N(CC(=O)C(C)(C)C)c3ccccc3S2(=O)=O)cc1,2,0.9,0.9,0.9,-1
SMILES,WT yeast gro inh,PMI act satM6P,Diaphorase act,PMI act,L major viab
Oc1ccc(/C=N/Nc2ncc(Br)cn2)c(O)c1,31,0.9,0.7,0.6,99*
COc1cc(CN2CCCC(C(=O)c3ccc4c5c(cccc35)CC4)C2)cc(OC)c1O (centres undefined),0,0.3,0.5,0.5,99*
Cc1ccc(S(=O)(=O)c2cc3ccccc3oc2=Nc2ccc3c(c2)OCCO3)cc1,47,1,0.9,1,98*
O=C(N/N=C/c1ccccc1)c1n[nH]c2c1CCCC2,-20,0.9,0.9,0.9,16
CCOC(=O)N1CCN(S(=O)(=O)c2ccc(C(=O)Nc3nnc(CSC)o3)cc2)CC1,-6,1,0.8,1,-12
Cc1ccc(C(=O)Nc2cccc(C(=O)NCc3ccccc3)c2)cc1,-15,0.9,0.8,0.8,52*
COc1ccccc1C(=O)NCC(=O)OCC(=O)c1ccc2c(c1)-c1ccccc1C2,5,0.9,0.8,1,-4
Cn1c2c(c(=O)n(C)c1=O)C(C(F)(F)F)(C(F)(F)F)N=C(CCC1CCCCC1)N2,35,1,0.9,1,90*
COc1ccc(CCN2C(=O)CC(C(C)c3ccccc3)C2=O)cc1OC (centres undefined),12,1,1,1,-5
COCC(=O)N(C)C1(c2nnnn2CCOC(=O)Nc2cccc3ccccc23)CCCC1,-23,0.9,0.8,0.9,0
O=C(O)c1cccc(NC2=C(Cl)C(=O)c3ccccc3C2=O)c1,5,0.6,0.8,1.1,66*
COc1ccc(-n2c(SCc3ccccn3)nc3c(c2=O)SCC3)cc1OC,-7,1,0.9,1,-1
Cn1ncc(Cl)c1C(=O)N1CCN(c2ncccn2)CC1,-2,1,1,1.1,1
O=C(/C=C/c1ccncc1)c1ccc2c(c1)OCCO2,1,1,1,1,100*
Cc1ccc(NC(=O)COc2ccccc2)c(NC(=O)c2ccccc2C)c1,/,/,/,/,0
OCCNc1nc(-c2cccnc2)nc2ccccc12,-15,1.1,1.1,1,10
N#C/C(=C\c1ccc(-c2ccc([N+](=O)[O-])cc2Br)o1)C(=O)N1CCN(c2ccccc2)CC1,16,1.1,0.9,1,-6
CCC(C)NC(=O)c1c(C)cc(=O)oc1C (centres undefined),-1,0.9,1,0.9,-5
CCC(Cc1ccccc1)NC(=O)CCn1cccc1 (centres undefined),8,1,0.9,0.9,-6
Cc1cccc(/N=C/c2c(O)cc(C)oc2=O)n1,0,1.1,0.8,1.1,-5
CCN(CC)C(=O)C(C)OC(=O)COc1ccc(Cl)cc1Cl (centres undefined),12,1,0.9,1,58*
CCSc1nnc(NC(=O)C2Cc3ccccc3CN2S(=O)(=O)CC)s1 (centres undefined),12,0.8,0.9,1,3
Fc1ccc(-c2c[nH]c(=S)n2Cc2ccccc2)cc1,8,1,1,1,10
CCc1ccc(OCC(O)CN2CCN(c3ccccc3)CC2)cc1 (centres undefined),30,1.1,0.8,1,94*
COc1ccc(C(=O)NNc2ccccc2)cc1OC,44,2.2*,0.8,1.4,56*
CC(C)CCN1CCN(Cc2nc(-c3ccc(F)cc3)cs2)CC1CCO (centres undefined),2,1,1.1,0.9,82*
